Screening results: PubChem, Broad Institute
GSK3 alpha inh: blockers of GSK3A enzyme activity – biochemical, luminescence, cell-free homogeneous, HTS, primary screen; Glycogen synthase kinase-3 alpha (Homo sapiens), P49840; GSK-3 alpha kinase, ADP-Glo luminescence, 60 min; inhibition, % at 10 µM; 0.1% of 320,000 active; AID 2650, 2010;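 active means more than half of replicates show inhibition above 20%; inconclusive means some but at most half of replicates above 20% inhibition; inactive means no replicate shows inhibition above 20%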;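 further: GST-tagged GSK-3 alpha with peptide substrate and 25 µM ATP; 0% = DMSO neutral wells and 100% = GW8510 positive control wells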
GSK3beta inhib: human GSK3beta kinase inhibitors, primary screen, biochemical, cell-free homogeneous, HTS; activity score (negative = inhibition), % at 10 µM; 0.038% of 300,000 active; AID 2097, 2009; GST-GSK3beta kinase, ADP-Glo luminescence, 60 min; hits give low values;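 active means more than half of replicate wells score below -50%, meaning over 50% inhibition versus plate controls; inconclusive means some replicates but at most half score below -50%; inactive means no replicate scores below -50%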;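 further: 0% = median DMSO wells and -100% = median GW8510 positive control wells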
Target sequence (P49841 whole entry, looked up): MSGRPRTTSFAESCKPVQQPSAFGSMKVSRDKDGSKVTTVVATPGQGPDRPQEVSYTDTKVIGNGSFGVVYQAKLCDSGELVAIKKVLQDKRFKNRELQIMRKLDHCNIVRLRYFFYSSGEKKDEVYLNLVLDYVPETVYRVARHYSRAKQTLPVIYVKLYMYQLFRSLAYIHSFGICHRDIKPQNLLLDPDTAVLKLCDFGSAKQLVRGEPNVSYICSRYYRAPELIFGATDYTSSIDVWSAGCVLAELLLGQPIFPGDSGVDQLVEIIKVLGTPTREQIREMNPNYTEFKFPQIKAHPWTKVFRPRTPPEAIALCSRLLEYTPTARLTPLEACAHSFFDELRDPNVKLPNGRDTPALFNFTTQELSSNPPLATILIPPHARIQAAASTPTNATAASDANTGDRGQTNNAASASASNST
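Assay system: GST-tagged human GSK3beta kinase, cell-free; Input: 1.6 ng GSK3beta; Medium: Tris/MgCl2 kinase buffer; Timing: 60 min enzyme reaction, room temperature; Signal: ADP-Glo luminescence quantifying ADP generated by kinase; Evaluation: score relative to plate controls; Benchmarks: DMSO neutral wells and GW8510 at 20 µM as positive.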
DYRK1A inh: rat Dyrk1A kinase inhibitors, primary screen, biochemical, single point, plate reader. 0.43% of 310,000 active. AID 504441, 2011. ADP-Glo luminescence, NFATc1 peptide. inhibition, % at 12.5 µM; in the data active means inhibition above about 50%;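 further: plate controls were vehicle with enzyme for no effect and no enzyme for full effect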
AI-2 QS modul: Vibrio harveyi AI-2 quorum sensing modulators, primary screen, JMH597 strain, luminescence/OD600 ratio; Vibrio harveyi JMH597 AI-2 luminescence/OD600 ratio, 9 h; hits give low values; strain lacks LuxN and CqsS sensors; 0 = neutral-control median; activity change, % at 7.5 µM; 0.4% of 300,000 active; in the data active means activity change below about -75%, passing the limit was not always enough; inconclusive means no clear call, values can overlap the other calls;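 further: luminescence divided by OD600 gain over 9 h not by final OD600 alone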
STK33 kinase inh: inhibitors of purified STK33 kinase, primary screen, biochemical, ADP-Glo luminescence, homogeneous, cell-free. inhibition, % at 10 µM. MBP phosphorylation. 0.073% of 320,000 active. AID 2661, 2010;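 active means inhibition at or above 25%, using the most active replicate where run in duplicate; inactive means inhibition below 25%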
Rce1 inh: yeast Rce1p protease inhibitors, primary screen, biochemical, fluorescence, cell-free homogeneous; 0.27% of 290,000 active; yeast membranes, quenched prenylated peptide cleavage fluorescence; AID 2563, 2010; calls only; CAAX prenyl protease 2 (Saccharomyces cerevisiae (strain ATCC 204508 / S288c)), Q03530;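 active means fall in fluorescence gain of 50% or more versus controls, with final raw signal at or below 3038400; inconclusive means same 50% fall but final raw signal above 3038400; inactive means fall in fluorescence gain under 50%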;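 further: plate controls were neutral control wells for no effect and wells lacking membranes for full effect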
Dyrk1A artifact: ADP-Glo luciferase interference without Dyrk1A, dose response, artefact control for Dyrk1A inhibitor project, biochemical, luminescence, cherry-pick, set 02. AC50, µM (titrated, usually from 12 µM), inactives show at the highest dose activity change, negative = inhibition. shares compounds with DYRK1A inh. 1,300 tested, under 10 active. ADP-Glo luciferase artifact assay, no Dyrk1A;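 active means fitted half-maximal dose AC50 no more than ten times the top valid tested dose, with luminescence dropping as dose rises; inconclusive means poor fit, or flat fit with 30 to 70% inhibition; inactive means the rest, signal increases included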
Starred values were filed as active, the others as inactive; i = inactive; u = inconclusive; x = not tested or not shown; + = active, no number. Most compounds without a hit are left out; they make up all but 0.99% or so of the library.

SMILES	GSK3 alpha inh	GSK3beta inhib	DYRK1A inh	AI-2 QS modul	STK33 kinase inh	Rce1 inh	Dyrk1A artifact
CCC(C)CCN1C(Nc2ccccc2)=NC[C@@H]1Cc1ccccc1 (stereo partly drawn)	-3	1	57*	11	-1	i	9%
Cc1cccc(CNc2ncnc3ccc(-c4ccoc4)cc23)c1	-3	x	66*	x	0	x	14%
COc1ccc(S(=O)(=O)N(C)C[C@H]2Oc3ccc(NC(=O)C4CC4)cc3C(=O)N([C@H](C)CO)C[C@@H]2C)cc1	0	x	12	x	0	x	x
O=C(COc1ccccc1)Nc1ccc(S(=O)(=O)N2CCCCCC2)cc1	0	5	4	u	-3	i	x
CC(C)(C)C1=Nn2c(nnc2-c2ccccc2F)SC1	6	-1	52*	21	0	i	6%
O=C1C=C(c2ccc3c(c2)OCO3)CCC1	-2	-14	66*	12	0	i	9%
Cc1cc(C)c(C)c(OCCCCN2CCCCC2)c1	3	0	6	38	10	i	x
CN1CCN(c2cc3c(c4c2[nH]c2ccccc24)C(=O)CC(C)(C)C3)CC1	8	-9	56*	11	4	i	10%
COc1ccc(C(=O)Nc2ccnc(-c3cccnc3)n2)cc1	1	-13	31	3	0	i	x
CCOC(=O)c1ccc(NC(=S)Nc2ccc(Br)cc2N)cc1	-1	6	63*	16	-1	i	8%
N#CCSc1nc(Nc2ccc3c(c2)OCO3)c2ccccc2n1	-1	1	60*	-18	0	i	7%
NC(=O)c1cc(Br)cc2c3c([nH]c12)CCCC3	36	3	55*	-14	9	i	7%
CC1CC(=O)N(CC(=O)NCc2ccc(F)cc2)c2ccccc2S1(=O)=O (stereo not drawn)	1	4	2	13	0	i	x
CC(=O)Nc1ccc(NC(=O)CCc2ccc(C)o2)cc1	-1	2	-4	13	0	i	x
COc1ccc2nc3cc(Cl)ccc3c(Nc3ccc(O)c(CN4CCN(C)CC4)c3)c2c1	x	x	62*	x	x	x	9%
COc1ccc(/C=C/C(=O)O)cc1	x	x	62*	x	x	x	6%
Cc1c(C)n(CCc2ccccc2)c2ncnc(NCCCN(C)C)c12	4	0	4	41	3	i	x
CCN1CCN(Cc2ccc(NC(=O)c3ccc(C)c(NC(=O)c4csc(-c5ccncc5)n4)c3)cc2C(F)(F)F)CC1	1	-1	68*	-1	5	i	6%
O=C1NC(=O)C(c2ccccc2[N+](=O)[O-])=C1Nc1ccc(O)c(Cl)c1	x	x	87*	37	14	i	7%
C=CCOC(=O)C1=C(C)NC(=O)NC1c1ccc(N(C)C)cc1 (stereo not drawn)	-2	1	x	23	0	i	x
Cc1cc(C)c(-n2nnnc2SCC(=O)c2cc3ccccc3o2)c(C)c1	9	0	13	8	0	i	x
CC1CCN(CC(O)COc2ccc(-c3ccccc3)cc2)CC1 (stereo not drawn)	-3	-3	2	5	-3	i	x
CCN1CCN(Cc2ccc(NC(=O)c3ccc(C)c(/C=C/c4cnc(Nc5cc(N6CCNCC6)nc(C)n5)cn4)c3)cc2C(F)(F)F)CC1	24	-31	52*	55	15	i	8%
CC(C)c1nnc(NC(=O)Cn2nc(-c3ccc4c(c3)OCCO4)ccc2=O)s1	-2	1	58*	-1	-2	i	7%
Cc1nc2c(ccc3nc(NC(=O)Cc4ccccc4)sc32)s1	5	-7	68*	2	15	i	6%
SMILES	GSK3 alpha inh	GSK3beta inhib	DYRK1A inh	AI-2 QS modul	STK33 kinase inh	Rce1 inh	Dyrk1A artifact
O=C(Nc1ccc(Cl)cc1)c1csc(-c2ccncc2)n1	-1	-4	51*	14	2	i	11%
O=C(/C=C/c1ccccc1)Nc1cccnc1Oc1ccccc1F	-1	-1	51*	21	1	i	0%
c1ccc(-c2nc(-c3cccnc3)cs2)cc1	-1	-2	1	20	0	i	x
Cc1ccc(C(=O)c2ccc([N+](=O)[O-])cc2)cc1	-1	2	0	13	1	i	x
N#Cc1ccc(CSc2nnc(-c3ccccn3)n2-c2ccccc2)cc1	x	0	6	16	-1	i	x
C=CCSC1=NC(=O)/C(=C/c2cccs2)S1	9	x	76*	x	-1	x	8%
O=C(Cn1c(-c2cncs2)nc2ccccc21)NCc1ccccc1	0	-3	60*	12	-1	i	10%
NCCSC1CC(=O)N(c2ccc(F)cc2)C1=O (stereo not drawn)	-5	-3	9	25	-2	i	x
Cc1cccc(OCc2nnc(SCC(=O)Nc3ncc(C)s3)o2)c1	-2	4	-2	8	-1	i	x
Cc1cc2nncn2c2ccccc12	-4	1	57*	25	1	i	9%
CC(=O)Nc1ccc(OCC(=O)N2CCc3ccccc3C2)cc1	-1	-1	-6	21	0	i	x
COCc1cc(C)c(C#N)c(=S)[nH]1	-1	6	-1	15	1	i	x
COc1ccc2c(Cl)c(C(=O)N/N=C/c3ccc4c(c3)OCO4)sc2c1	2	1	12	13	-2	i	x
CCOc1ccc(S(=O)(=O)N2CCN=C2c2ccccc2)c(C)c1C	-1	-2	-7	12	-1	i	x
Nc1nc2ccc([N+](=O)[O-])cc2[nH]1	-1	-1	55*	9	10	i	7%
Cc1ccsc1/C=N/NC(=O)c1nnn(-c2nonc2N)c1-c1ccccc1	21	-11	36	19	1	i	x
